According to ChEMBL document CHEMBL1122494, “New selenium-75 labeled radiopharmaceuticals: selenonium analogues of dopamine” (J Med Chem, 1983):

How the values were obtained:
Type in all cases: ADME, organism-based
[1] = tested on: Rattus norvegicus; test: Distribution of Se-75 activity in Brain of female Sprague-Dawley Rat 30 min after iv administration of compound; conditions: in vivo, 0.5 h
[2] = tested on: Rattus norvegicus; test: Distribution of Se-75 activity in Brain of female Sprague-Dawley Rat 5 min after iv administration of compound; conditions: in vivo
[3] = tested on: Rattus norvegicus; test: Distribution of Se-75 activity in blood of female Sprague-Dawley Rat 5 min after iv administration of compound; conditions: in vivo
In short: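 Female Sprague-Dawley rats (100-300 g) got 5-6 μCi of [75Se]selenonium salt in 0.2 mL saline via lateral tail vein. Groups of five were anesthetized with chloroform at set times and killed by cardioectomy. Tissues were rinsed, blotted and weighed, then gamma-counted. Values are % injected dose per gram, mean and SEM of five.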

[4] = tested on: Rattus norvegicus; test: Distribution of Se-75 activity in Adrenal of female Sprague-Dawley Rat 120 min after iv administration compound; conditions: in vivo, 2 h
In short: (§1)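 Female Sprague-Dawley rats (100-300 g), five per group, got [75Se]selenonium salt by lateral tail vein: 0.2 mL saline with 5-6 μCi. Groups were killed by cardioectomy under chloroform anesthesia at the set times. The organ was taken intact, rinsed with saline, blotted, weighed and gamma counted. Values are % injected dose/g, mean and SEM of five.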

[5] = tested on: Rattus norvegicus; test: Distribution of Se-75 activity in Kidney of female Sprague-Dawley Rat 120 min after iv administration compound; conditions: in vivo, 2 h; in short: as §1
[6] = tested on: Rattus norvegicus; test: Distribution of Se-75 activity in Adrenal of female Sprague-Dawley Rat 30 min after iv administration of compound; conditions: in vivo, 0.5 h; in short: as §1
[7] = tested on: Rattus norvegicus; test: Distribution of Se-75 activity in Kidney of female Sprague-Dawley Rat 240 min after iv administration compound; conditions: in vivo, 4 h; in short: as §1
[8] = tested on: Rattus norvegicus; test: Distribution of Se-75 activity in Heart of female Sprague-Dawley Rat 240 min after iv administration compound; conditions: in vivo, 4 h; in short: as §1
[9] = tested on: Rattus norvegicus; test: Tissue radioactivity ratio in Heart to Blood 120 min after Intravenous Injection in rats; conditions: other tissue, 2 h
In short: (§2)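 Same rat biodistribution: female Sprague-Dawley rats (100-300 g), 5-6 μCi [75Se]selenonium salt in 0.2 mL saline iv by tail vein, five per time point, killed by cardioectomy under chloroform. Ratios are tissue-to-tissue quotients of gamma-counted % injected dose per gram in each organ (adrenal, heart, kidney, liver, blood).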

[10] = tested on: Rattus norvegicus; test: Tissue radioactivity ratio in adrenal to Liver 240 min after Intravenous Injection in rats; conditions: in vivo, 4 h; in short: as §2
[11] = tested on: Rattus norvegicus; test: Distribution of Se-75 activity in Brain of female Sprague-Dawley Rat 120 min after iv administration compound; conditions: in vivo, 2 h
[12] = tested on: Rattus norvegicus; test: Distribution of Se-75 activity in Heart of female Sprague-Dawley Rat 120 min after iv administration compound; conditions: in vivo, 2 h; in short: as §1
[13] = tested on: Rattus norvegicus; test: Distribution of Se-75 activity in Liver of female Sprague-Dawley Rat 5 min after iv administration of compound; conditions: in vivo
In short: (§3)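 Female Sprague-Dawley rats (100-300 g), five per group, got [75Se]selenonium salt in 0.2 mL saline (5-6 μCi) by lateral tail vein. They were killed by cardioectomy under chloroform anesthesia at the stated time. A sample of the large organ was weighed and gamma counted, and counts were converted to % injected dose/g. Values are mean and SEM of five.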

[14] = tested on: Rattus norvegicus; test: Distribution of Se-75 activity in Liver of female Sprague-Dawley Rat 60 min after iv administration of dcompound; conditions: in vivo, 1 h; in short: as §3
[15] = tested on: Rattus norvegicus; test: Distribution of Se-75 activity in Lung of female Sprague-Dawley Rat 120 min after iv administration compound; conditions: in vivo, 2 h; in short: as §3
[16] = tested on: Rattus norvegicus; test: Distribution of Se-75 activity in blood of female Sprague-Dawley Rat 120 min after iv administration of compound; conditions: in vivo, 2 h
In short: (§4)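 Tail-vein injection of 5-6 μCi [75Se]selenonium salt in 0.2 mL saline into female Sprague-Dawley rats (100-300 g), five per group. Rats were killed by cardioectomy under chloroform anesthesia at the time point. Radioactivity was gamma counted and expressed as % injected dose/g, mean and SEM of five.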

[17] = tested on: Rattus norvegicus; test: Tissue radioactivity ratio in adrenal to Kidney 120 min after Intravenous Injection in rats; conditions: in vivo, 2 h; in short: as §2
[18] = tested on: Rattus norvegicus; test: Distribution of Se-75 activity in Adrenal of female Sprague-Dawley Rat 240 min after iv administration compound; conditions: in vivo, 4 h; in short: as §1
[19] = tested on: Rattus norvegicus; test: Distribution of Se-75 activity in Liver of female Sprague-Dawley Rat 30 min after iv administration of compound; conditions: in vivo, 0.5 h; in short: as §3
[20] = tested on: Rattus norvegicus; test: Distribution of Se-75 activity in Brain of female Sprague-Dawley Rat 240 min after iv administration compound; conditions: in vivo, 4 h
[21] = tested on: Rattus norvegicus; test: Distribution of Se-75 activity in Lung of female Sprague-Dawley Rat 240 min after iv administration compound; conditions: in vivo, 4 h; in short: as §3
[22] = tested on: Rattus norvegicus; test: Tissue radioactivity ratio in Heart to Blood 30 min after Intravenous Injection in rats; conditions: other tissue, 0.5 h; in short: as §2
[23] = tested on: Rattus norvegicus; test: Tissue radioactivity ratio in adrenal to Kidney 5 min after Intravenous Injection in rats; conditions: in vivo; in short: as §2
[24] = tested on: Rattus norvegicus; test: Tissue radioactivity ratio in adrenal to Kidney 15 min after Intravenous Injection in rats; conditions: in vivo, 0.25 h; in short: as §2
[25] = tested on: Rattus norvegicus; test: Distribution of Se-75 activity in Adrenal of female Sprague-Dawley Rat 240 min after iv administration of compound; conditions: in vivo, 4 h; in short: as §1
[26] = tested on: Rattus norvegicus; test: Distribution of Se-75 activity in Adrenal of female Sprague-Dawley Rat 120 min after iv administration of compound; conditions: in vivo, 2 h; in short: as §1
[27] = tested on: Rattus norvegicus; test: Distribution of Se-75 activity in Liver of female Sprague-Dawley Rat 60 min after iv administration of compound; conditions: in vivo, 1 h; in short: as §3
[28] = tested on: Rattus norvegicus; test: Distribution of Se-75 activity in Heart of female Sprague-Dawley Rat 120 min after iv administration of compound; conditions: in vivo, 2 h; in short: as §1
[29] = tested on: Rattus norvegicus; test: Distribution of Se-75 activity in Lung of female Sprague-Dawley Rat 120 min after iv administration of compound; conditions: in vivo, 2 h; in short: as §3
[30] = tested on: Rattus norvegicus; test: Distribution of Se-75 activity in Brain of female Sprague-Dawley Rat 120 min after iv administration of compound; conditions: in vivo, 2 h
[31] = tested on: Rattus norvegicus; test: Distribution of Se-75 activity in Brain of female Sprague-Dawley Rat 240 min after iv administration of compound; conditions: in vivo, 4 h
[32] = tested on: Rattus norvegicus; test: Distribution of Se-75 activity in Kidney of female Sprague-Dawley Rat 240 min after iv administration of compound; conditions: in vivo, 4 h; in short: as §1
[33] = tested on: Rattus norvegicus; test: Distribution of Se-75 activity in Kidney of female Sprague-Dawley Rat 120 min after iv administration of compound; conditions: in vivo, 2 h; in short: as §1
[34] = tested on: Rattus norvegicus; test: Distribution of Se-75 activity in Heart of female Sprague-Dawley Rat 240 min after iv administration of dose 5 uCi/0.2 mL; conditions: in vivo, 4 h; in short: as §1
[35] = tested on: Rattus norvegicus; test: Distribution of Se-75 activity in blood of female Sprague-Dawley Rat 120 min after iv administration compound; conditions: in vivo, 2 h; in short: as §4
[36] = tested on: Rattus norvegicus; test: Distribution of Se-75 activity in Lung of female Sprague-Dawley Rat 240 min after iv administration of compound; conditions: in vivo, 4 h; in short: as §3

Row | Structure (SMILES) | Dose/g [1] [%] | Dose/g [2] [%] | Dose/g [3] [%] | Dose/g [6] [%] | Ratio [9] | Ratio [10] | Dose/g [13] [%] | Ratio [17] | Dose/g [19] [%] | Ratio [22] | Ratio [23] | Ratio [24] | further results
1 | COc1ccc(CC[Se+](C)C)cc1OC.[I-] | 0.02 | 0.03 | 0.34 | 0.94 | 2.12 | 3.55 | 2.48 | 2.24 | 1.75 | 2.64 | 0.31 | 0.68 | Dose/g [4]: 0.74%; Dose/g [5]: 0.33%; Dose/g [7]: 0.16%; Dose/g [8]: 0.06%; Dose/g [11]: 0.01%; Dose/g [12]: 0.17%; Dose/g [14]: 0.62%; Dose/g [15]: 0.19%; Dose/g [16]: 0.08%; Dose/g [18]: 0.64%; Dose/g [20]: 0%; Dose/g [21]: 0.07%
2 | C[Se+](C)CCc1ccc(O)c(O)c1.[Cl-] | 0.01 | 0.02 | 0.35 | 0.86 | 2.62 | 2.56 | 1.86 | 2.52 | 2.73 | 3.86 | 0.29 | 0.81 | Dose/g [25]: 0.59%; Dose/g [26]: 0.73%; Dose/g [27]: 0.8%; Dose/g [28]: 0.21%; Dose/g [29]: 0.2%; Dose/g [30]: 0%; Dose/g [31]: 0%; Dose/g [32]: 0.18%; Dose/g [33]: 0.29%; Dose/g [34]: 0.16%; Dose/g [35]: 0.08%; Dose/g [36]: 0.09%
